Active and inactive are the calls of the source. The rule behind the calls is not given here.
Tests used:
[1] = system: Escherichia coli; assay: Antimicrobial activity against Escherichia coli HB101 harboring pBC-SK plasmid assessed as drug level at which microbial resistance was observed by agar dilution method; format: functional
[2] = system: Chryseobacterium indologenes; assay: Antimicrobial activity against Chryseobacterium indologenes NF16 isolate assessed as drug level at which microbial resistance was observed by agar dilution method; format: functional
Procedure, shortened: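 Agar dilution per CLSI guidelines, inoculum 5 × 10^5 CFU per spot; E. coli ATCC 25922 run as quality-control strain.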

[3] = system: Chryseobacterium indologenes; assay: Activity of Chryseobacterium indologenes metallo-beta-lactamase IND-5 expressed in Escherichia coli BL21(DE3) assessed as substrate hydrolysis
Procedure, shortened: (§1)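 Purified IND-5 came from E. coli BL21(DE3)/pET-IND-5, induced with 1 mM IPTG for 2 h at 20°C. It was purified by Mono Q then Mono P chromatography in buffers with 50 μM ZnSO4. Substrate hydrolysis was measured under initial-rate conditions in 30 mM sodium cacodylate pH 6.5 plus 50 μM ZnSO4. Km and kcat came from Hanes linearization and are means of three measurements.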

[4] = system: Escherichia coli; assay: Antimicrobial activity against Escherichia coli HB101 harboring pBC-IND-5 plasmid containing metallo-beta-lactamase IND5 assessed as drug level at which microbial resistance was observed by agar dilution method; format: functional
[5] = system: Chryseobacterium indologenes; assay: Ratio of Kcat to Km of Chryseobacterium indologenes metallo-beta-lactamase IND-5 expressed in Escherichia coli BL21(DE3) assessed as substrate hydrolysis relative to control; parameters: scale not given: the % may be the effect or the level left
[6] = system: Chryseobacterium indologenes; assay: Ratio of Kcat to Km of Chryseobacterium indologenes metallo-beta-lactamase IND-5 expressed in Escherichia coli BL21(DE3) assessed as substrate hydrolysis; procedure, shortened: as §1
[7] = Inhibition of Chryseobacterium indologenes metallo-beta-lactamase IND-5 expressed in Escherichia coli BL21(DE3) using nitrocefin reporter substrate
Procedure, shortened: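 Purified IND-5 at 0.1 μM was incubated for 15 min at 30°C with increasing concentrations of zinc chelator.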

| Compound | Activity [1] [µg/mL] | Activity [2] [µg/mL] | Activity [3] | Activity [4] [µg/mL] | Km [3] [µM] | kcat [3] [s⁻¹] | Activity [5] [%] | kcat/Km [6] [µM⁻¹ s⁻¹] | Ki [7] [µM] |
| --- | --- | --- | --- | --- | --- | --- | --- | --- | --- |
| CO/N=C(\C(=O)N[C@@H]1C(=O)N2C(C(=O)[O-])=C(C[N+]3(C)CCCC3)CS[C@H]12)c1csc(N)n1 | < 0.125 | 0.5 | inactive | 0.5 |  |  |  |  |  |
| CC1(C)S[C@@H]2[C@H](NC(=O)C(C(=O)O)c3ccccc3)C(=O)N2[C@H]1C(=O)O (stereo partly specified) |  |  |  |  | 320 | 17 | 6.3 | 0.053 |  |
| CC1(C)S[C@@H]2[C@H](NC(=O)Cc3ccccc3)C(=O)N2[C@H]1C(=O)O |  |  |  |  | 13 | 10.9 | 100 | 0.84 |  |
| CC1(C)S[C@@H]2[C@H](NC(=O)[C@H](N)c3ccccc3)C(=O)N2[C@H]1C(=O)O |  |  |  |  | 150 | 10.3 | 8.2 | 0.069 |  |
| CC1(C)[C@H](C(=O)O)N2C(=O)C[C@H]2S1(=O)=O |  |  |  |  | 1300 | 3.3 | 0.3 | 0.0025 |  |
| CO[C@@]1(NC(=O)C(C(=O)O)c2ccc(O)cc2)C(=O)N2C(C(=O)O)=C(CSc3nnnn3C)CO[C@@H]21 (stereo partly specified) |  |  | inactive |  |  |  |  |  |  |
| C[C@]1(Cn2ccnn2)[C@H](C(=O)O)N2C(=O)C[C@H]2S1(=O)=O |  |  | inactive |  |  |  |  |  |  |
| O=C(Cc1cccs1)N[C@@H]1C(=O)N2C(C(=O)O)=C(/C=C/c3ccc([N+](=O)[O-])cc3[N+](=O)[O-])CS[C@H]12 |  |  |  |  | 8 | 4.4 | 65 | 0.55 |  |
| CC1(C)S[C@@H]2[C@H](NC(=O)[C@H](N)c3ccc(O)cc3)C(=O)N2[C@H]1C(=O)O [AMOXICILLIN] | 2 | >64 |  | >64 |  |  |  |  |  |
| C[C@H]1[C@H](NC(=O)/C(=N\OC(C)(C)C(=O)O)c2csc(N)n2)C(=O)N1S(=O)(=O)O [AZTREONAM] |  | 32 | inactive |  |  |  |  |  |  |
| Cc1nnc(SCC2=C(C(=O)O)N3C(=O)[C@@H](NC(=O)Cn4cnnn4)[C@H]3SC2)s1 [CEFAZOLIN] | 1 | 64 |  | 64 | 25 | 0.46 | 2.1 | 0.018 |  |
| CO/N=C(\C(=O)N[C@@H]1C(=O)N2C(C(=O)O)=C(COC(C)=O)CS[C@H]12)c1csc(N)n1 [CEFOTAXIME] |  | 32 |  | 16 | 49 | 1.53 | 3.7 | 0.031 |  |
| CC(C)(O/N=C(\C(=O)N[C@@H]1C(=O)N2C(C(=O)[O-])=C(C[n+]3ccccc3)CS[C@H]12)c1csc(N)n1)C(=O)O [CEFTAZIDIME] | <0.5 | 1 |  | 0.5 |  |  |  |  |  |
| O=C(O)c1cccc(C(=O)O)n1 [DIPICOLINIC ACID] |  |  |  |  |  |  |  |  | 3 |
| O=C(O)CN(CCN(CC(=O)O)CC(=O)O)CC(=O)O [EDETIC ACID] |  |  |  |  |  |  |  |  | 815 |
| C[C@@H](O)[C@H]1C(=O)N2C(C(=O)O)=C(SCCNC=N)C[C@H]12 [IMIPENEM ANHYDROUS] | 0.5 | 32 |  | 1 | 300 | 7.28 | 2.8 | 0.024 |  |
| C[C@@H](O)[C@H]1C(=O)N2C(C(=O)O)=C(S[C@@H]3CN[C@H](C(=O)N(C)C)C3)[C@H](C)[C@H]12 [MEROPENEM] | <0.125 | 16 |  | 1 | 280 | 4.13 | 1.8 | 0.015 |  |
| c1cnc2c(c1)ccc1cccnc12 [PHENANTHROLINE] |  |  |  |  |  |  |  |  | 7.3 |
| CCN1CCN(C(=O)N[C@@H](C(=O)N[C@@H]2C(=O)N3[C@@H]2SC(C)(C)[C@@H]3C(=O)O)c2ccccc2)C(=O)C1=O [PIPERACILLIN] | 1 | 16 |  | 32 | 375 | 14.6 | 4.6 | 0.039 |  |

— ChEMBL document CHEMBL1155138, “Identification and characterization of a new metallo-beta-lactamase, IND-5, from a clinical isolate of Chryseobacterium indologenes” (Antimicrob Agents Chemother, 2007)
